pIC50: −log10 of the molar value. Active and inactive are the calls of the source. The calls are words filed in the database; no cut-off is given here.
Columns and labels:
[1] = Inhibition of Plasmodium falciparum falcipain-2 using Z-Leu-Arg-AMC as substrate after 30 mins by spectrophotometric assay
How it was run: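 FP-2 (30 nM) was preincubated 30 min at room temperature with graded compound concentrations in 100 mM sodium acetate pH 5.5 with 10 mM DTT, DMSO ≤1%. Z-Leu-Arg-AMC in the same buffer was then added, and fluorescence (ex 355/em 460) was monitored for 30 min at room temperature. IC50 came from percent inhibition versus concentration plots, three independent experiments.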

Plasmodium falciparum [2] = assay: Inhibition of Plasmodium falciparum falcipain-2 using Z-Leu-Arg-AMC as substrate at 10 uM after 30 mins by spectrophotometric assay
Plasmodium falciparum [3] = assay: Inhibition of Plasmodium falciparum DHFR assessed as oxidation of NADPH to NADP+ at 10 uM after 15 mins spectrophotometric assay
[4] = Inhibition of Plasmodium falciparum DHFR assessed as oxidation of NADPH to NADP+ after 15 mins spectrophotometric assay
How it was run: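 Purified P. falciparum DHFR was preincubated 15 min on ice with graded compound concentrations in buffer containing NADPH, 50 mM TES pH 7.0, 1 mM EDTA, 75 mM 2-mercaptoethanol and 1 mg/mL BSA. DHF was then added to start the reaction, and NADPH oxidation was followed by absorbance at 340 nm. IC50 came from percent inhibition versus concentration plots, three independent experiments.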

Plasmodium berghei [5] = assay: Antimalarial activity against Plasmodium berghei ANKA infected in Kunming mouse assessed as mouse survival at 18 mg/kg, ip for 4 days measured on day 10; assay type: functional, organism-based; design: dose 18 mg/kg; conditions: in the assay text read “ig for 4 days” for “ip for 4 days”
How it was run: (§1)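 Kunming mice (groups of 10, 20 2 g) infected ip with 0.2 mL of RBC (5 × 10⁶) from P. berghei ANKA-infected mice. The compound was given intragastrically starting 5 h post-infection, for 4 consecutive days, at 3, 9 or 18 mg kg⁻¹ d⁻¹ (4-day suppressive test). Parasitemia was counted as infected RBC per 1000 RBC on day 5, and reduction was calculated as 100 − 100 × (treated/control mean % parasitemia). Survivors were counted on day 10.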

Plasmodium berghei [6] = assay: Antimalarial activity against Plasmodium berghei ANKA infected in Kunming mouse assessed as reduction of parasitemia at 9 mg/kg, ip for 4 days measured on day 5; assay type: functional; design: scale not given: the % may be the effect or the level left; conditions: route intragastric, in the assay text read “ig for 4 days” for “ip for 4 days”; how it was run: as §1
Plasmodium berghei [7] = assay: Antimalarial activity against Plasmodium berghei ANKA infected in Kunming mouse assessed as reduction of parasitemia at 18 mg/kg, ip for 4 days measured on day 5; assay type: functional; design: scale not given: the % may be the effect or the level left; conditions: route intragastric, in the assay text read “ig for 4 days” for “ip for 4 days”; how it was run: as §1
Plasmodium berghei [8] = assay: Antimalarial activity against Plasmodium berghei ANKA infected in ig dosed Kunming mouse assessed as reduction of parasitemia administered for 4 days measured on day 5
Plasmodium berghei [9] = assay: Antimalarial activity against Plasmodium berghei ANKA infected in Kunming mouse assessed as mouse survival at 9 mg/kg, ip for 4 days measured on day 10; assay type: functional, organism-based; design: dose 9 mg/kg; conditions: in the assay text read “ig for 4 days” for “ip for 4 days”; how it was run: as §1
Plasmodium berghei [10] = assay: Antimalarial activity against Plasmodium berghei ANKA infected in Kunming mouse assessed as mouse survival at 3 mg/kg, ip for 4 days measured on day 10; assay type: functional, organism-based; design: dose 3 mg/kg; conditions: in the assay text read “ig for 4 days” for “ip for 4 days”; how it was run: as §1
Plasmodium falciparum [11] = assay: Ratio of N-(2,3-dihydrobenzo[b][1,4]dioxin-6-yl)-3-(4-(N-phenethylsulfamoyl)phenyl)propanamide IC50 to compound IC50 for Plasmodium falciparum DHFR
Plasmodium falciparum [12] = assay: Ratio of N-(2,3-dihydrobenzo[b][1,4]dioxin-6-yl)-3-(4-(N-phenethylsulfamoyl)phenyl)propanamide IC50 to compound IC50 for Plasmodium falciparum falcipain-2
Plasmodium berghei [13] = assay: Antimalarial activity against Plasmodium berghei ANKA infected in Kunming mouse assessed as reduction of parasitemia at 3 mg/kg, ig for 4 days measured on day 5; design: scale not given: the % may be the effect or the level left; conditions: route intragastric
Plasmodium berghei [14] = assay: Antimalarial activity against Plasmodium berghei ANKA infected in Kunming mouse assessed as reduction of parasitemia at 10 mg/kg, ip for 4 days measured on day 5; assay type: functional; design: scale not given: the % may be the effect or the level left; conditions: route intraperitoneal
Plasmodium berghei [15] = assay: Antimalarial activity against Plasmodium berghei ANKA infected in Kunming mouse assessed as mouse survival at 10 mg/kg, ig for 4 days measured on day 10

| pIC50 [1] | inhibition (Plasmodium falciparum [2]) [%] | inhibition (Plasmodium falciparum [3]) [%] | pIC50 [4] | SMILES | further results |
| --- | --- | --- | --- | --- | --- |
| 5.01 | 45.1 | 70.6 | 5.74 | CCc1nnc(NC(=O)CCc2ccc(S(=O)(=O)Nc3ccc(F)c(Cl)c3)cc2)s1 | – |
| – | < 5 | 15.6 | – | O=C(CCc1ccc(S(=O)(=O)NCc2ccccc2)cc1)Nc1ccc2c(c1)OCCO2 | – |
| – | 13.6 | 46.1 | 4.90 | COc1ccc(NC(=O)CCc2ccc(S(=O)(=O)NCCc3ccccc3)cc2)cc1O | – |
| – | 6.3 | 23.2 | – | COc1ccc(NS(=O)(=O)c2ccc(CCC(=O)Nc3ccc4c(c3)OCCO4)cc2)cc1OC | – |
| 7.77 | 97.4 | – | – | CC(C)C[C@H](NC(=O)[C@H]1O[C@@H]1C(=O)O)C(=O)NCCCCN=C(N)N [E-64] | – |
| – | 10.7 | 17.9 | – | O=C(CCc1ccc(S(=O)(=O)NCCc2ccccc2)cc1)NCc1ccccn1 | – |
| 5.05 | 41.5 | 37.9 | 4.82 | O=C(CCc1ccc(S(=O)(=O)NCCc2ccccc2)cc1)Nc1nc2ccccc2s1 | – |
| 5.15 | 72.9 | 67.5 | 5.20 | CCc1nnc(NC(=O)CCc2ccc(S(=O)(=O)Nc3ccc(F)cc3)cc2)s1 | Activity (Plasmodium berghei [5]): Active; Activity (Plasmodium berghei [6]): 53.6%; Activity (Plasmodium berghei [7]): 75.6%; Activity (Plasmodium berghei [8]): Dose dependent effect; Activity (Plasmodium berghei [9]): Active; Activity (Plasmodium berghei [10]): Active; Ratio IC50 (Plasmodium falciparum [11]): 6; Ratio IC50 (Plasmodium falciparum [12]): 8; Activity (Plasmodium berghei [13]): 44.6% |
| – | – | – | – | CCN(CC)CCCC(C)Nc1ccnc2cc(Cl)ccc12.O=P(O)(O)O.O=P(O)(O)O (centres undefined) [CHLOROQUINE PHOSPHATE] | Activity (Plasmodium berghei [14]): 100%; Activity (Plasmodium berghei [15]): Active |
| – | 15 | 51.2 | 5.03 | COc1ccc(NC(=O)CCc2ccc(S(=O)(=O)NCCc3ccccc3)cc2)cc1OC | – |
| – | 17.9 | 9.3 | – | COc1cccc(NS(=O)(=O)c2ccc(CCC(=O)Nc3ccc4c(c3)OCCO4)cc2)c1 | – |
| – | – | 98.9 | 7.70 | CCc1nc(N)nc(N)c1-c1ccc(Cl)cc1 [PYRIMETHAMINE] | – |
| – | 15.2 | 10.8 | – | O=C(CCc1ccc(S(=O)(=O)NCCc2ccccc2)cc1)NCc1cccs1 | – |
| – | < 5 | 11.8 | – | O=C(Nc1ccc2c(c1)OCCO2)c1ccc(S(=O)(=O)NCCc2ccccc2)cc1 | – |
| 5.09 | 46.5 | 31.6 | 4.70 | CCc1nnc(NC(=O)CCc2ccc(S(=O)(=O)NCCc3ccccc3)cc2)s1 | – |
| 5.57 | 94.5 | 34.8 | 4.84 | O=C(CCc1ccc(S(=O)(=O)NCCc2ccccc2)cc1)Nc1nc(-c2ccccc2)cs1 | – |
| 4.88 | 32.7 | 46.5 | 4.77 | O=C(CCc1ccc(S(=O)(=O)Nc2ccc(F)c(Cl)c2)cc1)Nc1ccc2c(c1)OCCO2 | – |
| – | < 5 | 68 | 5.30 | O=C(Cc1ccc(S(=O)(=O)NCCc2ccccc2)cc1)Nc1ccc2c(c1)OCCO2 | – |
| 4.27 | 23 | 26.5 | 4.45 | O=C(CCc1ccc(S(=O)(=O)NCCc2ccccc2)cc1)Nc1ccc2c(c1)OCCO2 | – |

Reference: ChEMBL document CHEMBL1938236, “Design and synthesis of small molecular dual inhibitor of falcipain-2 and dihydrofolate reductase as antimalarial agent” (Bioorg Med Chem Lett, 2012)
